# Bioassay records as filed in PubChem BioAssay.
# The sample as a whole holds a higher share of hits than the screen did.
# XBP1 UPR activ – activators of adaptive arm of unfolded protein response (XBP1); 330,000 compounds, 0.33% hits; activation, % at 20 µM; AID 463104; CHO-XBP1 luciferase reporter, IRE1-XBP1 UPR activation, luminescence; percent of tunicamycin response, DMSO as zero;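 active = versus positive control, 20 µM dose yields 30% or more activation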;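 also: 100% = tunicamycin at 10 µg/mL and 0% = DMSO only wells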
#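 Signal: luciferase luminescence; Assay system: CHO-XBP1 luciferase reporter cells; Amount: one thousand reporter cells per well; Dosing: 20 µM single concentration, DMSO 1%; Benchmarks: high control tunicamycin 10 µg/mL final, low control DMSO vehicle only; Schedule: 6 h compound exposure at 37 °C, 5% CO2; Evaluation: percent activation relative to tunicamycin reference.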
# Jurkat NFkB inh – inhibitors of the PMA/ionomycin-induced NF-kB reporter in Jurkat cells. PMA/ionomycin-induced NF-kB luciferase reporter, luminescence. inhibition, % at 4 µM. 330,000 compounds, 0.53% hits; in the data active = inhibition above about 50%
# 697 NFkB inh – lowers PMA/ionomycin-induced NF-kB signal in 697 B cells; 330,000 compounds, 0.33% hits; inhibition, % at 4 µM; 697 B-cell NF-kB luciferase reporter, 16 h; AID 435022; in the data active = inhibition above about 35%
# UPR CHOP act – activators of apoptotic arm of unfolded protein response (CHOP). 330,000 compounds, 0.34% hits. CHO-CHOP luciferase reporter, UPR activation, luminescence; percent of tunicamycin response over DMSO baseline. activation, % at 10 µM. AID 449763;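 active = at 10 µM dose, activation of 40% or more, normalized to positive control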;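 also: 100% = tunicamycin at 10 µg/mL and 0% = DMSO alone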
#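 Material: CHO-CHOP cells, stable luciferase reporter of PERK-eIF2a-CHOP signalling; quantity: 500 reporter cells seeded per well; buffer or medium: F12 medium containing 10% fetal bovine serum; compound: one dose, 10 µM in 0.5% DMSO; incubation: 6 h compound treatment, 37 °C; measured by: Steady-Glo luciferase luminescence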
# CHOP inhibitor – blocks CHOP induction under ER stress | AID 2732 | inhibition, % at 10 µM | 220,000 compounds, 3.8% hits | CHO-K1 CHOP-promoter luciferase, tunicamycin-induced, 15-18 h;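 active = compounds that reduced the stress-induced luciferase reporter signal by more than about 70% of percent inhibition, limit read from the data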;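 also: 0% = tunicamycin plus vehicle and 100% = wells without tunicamycin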
# UPR CHOP confirm – apoptotic UPR (CHOP) activation, confirmed; CHO-CHOP cells, CHOP-luciferase reporter luminescence; percent of tunicamycin response, DMSO as zero; activation, % at 10 µM; 1,000 compounds, 64% hits; shares compounds with UPR CHOP act; in the data active = activation above about 33%;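 also: 0% = DMSO wells and 100% = tunicamycin 10 µg/mL wells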
# * hit, by the source's call; . = no result shown.
SMILES,XBP1 UPR activ,Jurkat NFkB inh,697 NFkB inh,UPR CHOP act,CHOP inhibitor,UPR CHOP confirm
Cc1ccn2cc(-c3ccc(O)c(O)c3)nc2c1,-4,-38,-93,120*,.,57*
Cc1cc(N2CCN(c3ccccc3)CC2)nc(-n2nc(C)cc2C)n1,13,15,-5,52*,-111,4
CCN(CC)Cc1c(O)ccc2c1O/C(=C\C=C\c1ccccc1)C2=O,-1,-5,-10,69*,0,2
Cc1nc2sc(C(=O)c3ccccc3)c(N)c2c(C)c1C,4,-29,-5,2,-2,.
CCCCC1OC23CCCCC2C(C#N)(C#N)C1(C#N)C(=N)O3 (configuration not stated),-3,-3,14,17,-77,.
CCN(CCNC(=O)C1CCCN(Cc2nc(-c3ccc(OC)cc3)oc2C)C1)c1ccccc1 (configuration not stated),4,-8,11,0,50,.
CCOC(=O)c1c(NC(=O)CSc2nnnn2-c2ccc(OC)cc2)sc(C)c1C,1,21,23,57*,40,1
COc1ccc(Oc2c(-c3ccc(O)cc3O)n[nH]c2C)cc1,1,1,9,-1,30,.
CC(C)(C)C(=O)c1cnc(Nc2ccccc2Cl)s1,10,-128,-87,1,-9,.
O=C(Nc1ccc(N2CCOCC2)cc1)c1ccc([N+](=O)[O-])o1,0,-22,-9,57*,.,61*
COc1ccc(CC(=O)NNC(=O)c2nn(Cc3ccccc3)c(=O)c3ccccc23)cc1OC,-2,-4,-12,-1,-9,.
O=C(O)CC1CCC(=C(Cl)Cl)C1 (configuration not stated),-6,-1,-35,46*,79*,65*
Oc1ccc(-c2cn3ccccc3n2)cc1O,-1,-71,-57,155*,.,33*
Cc1oc2c(O)c(O)ccc2c(=O)c1-c1cnn(-c2ccccc2)c1,6,-3,-105,114*,-59,14
CCCCCCCCOc1ccc(C2OC34CCCCC3C(C#N)(C#N)C2(C#N)C(=N)O4)cc1 (configuration not stated),-2,2,1,45*,-46,29
Cc1ccc(OCc2nc(C#N)c(NCc3ccc4c(c3)OCO4)o2)cc1,-1,0,-6,1,8,.
COc1cccc(C(=S)N2CCCC2)c1OC,-1,4,11,0,.,.
O=C(Nc1ccc(Cc2ccncc2)cc1)c1ccc([N+](=O)[O-])o1,-5,-5,17,63*,.,78*
CC(=O)Nc1ccc(S(=O)(=O)NCc2cn3c(C)csc3n2)cc1,-2,1,7,-1,12,.
Cc1cc(C)nc(-n2nc(C)cc2Nc2ccccc2)n1,17,-9,-46,59*,-37,5
Oc1[nH]c2ccccc2c1N=NC(=S)N1CCOCC1,18,0,-26,254*,4,229*
Cc1ccc(NC(=O)c2cnc(SCC(=O)NCC3CCCO3)n(C)c2=O)cc1C (configuration not stated),-4,-27,-4,51*,.,24
Cc1c(C(=O)c2no[n+]([O-])c2C(=O)c2cnn(C)c2C)cnn1C,-7,14,18,55*,4,91*
COC(=O)c1ccccc1NC(=O)CSCC(=O)Nc1ccc(F)cc1,-1,12,25,0,24,.
O=C(CSC(=S)N1CCCCC1)Nc1ncc2c(n1)CCCC2=O,-1,6,3,0,1,.
SMILES,XBP1 UPR activ,Jurkat NFkB inh,697 NFkB inh,UPR CHOP act,CHOP inhibitor,UPR CHOP confirm
CCCCNC1C(CC)C(CCC)C(C#N)(C#N)C1(C#N)C#N (configuration not stated),-8,37,33,74*,-10,34*
COc1cccc(CNC(=O)C2CCC(=O)N(CC3CCCCC3)C2)c1OC (configuration not stated),-4,-6,-20,-1,.,.
Cc1cccc(OCCN2CSC(=S)N(C)C2)c1,6,-16,-23,59*,-68,35*
CC(C)c1nnc(NC(=O)c2nc(S(=O)(=O)Cc3ccc(F)cc3)ncc2Cl)s1,-10,-5,-152,80*,.,7
O=[N+]([O-])c1ccc(Sc2nnnn2-c2ccccc2)nc1,-1,39,-86,126*,-265,101*
O=C(Nc1cc([N+](=O)[O-])ccc1F)c1ccc2c(c1)OCCO2,3,-21,-46,99*,6,3
Brc1ccccc1CN1CCN(Cc2c[nH]c3ccccc23)CC1,-8,20,-35,41*,.,153*
COc1ccccc1OCCN1CSC(=S)N(C)C1,-3,5,2,82*,29,28
COc1ccc(C(=O)C(CN2CCOCC2)c2ccccc2)cc1 (configuration not stated),-2,26,-62,46*,-42,36*
Cc1cc(C)nc(/N=C(\N)Nc2ccc(CC(=O)OC(C)C)cc2)n1,-6,42,-72,4,.,.
Cc1cccc(C(=O)Nc2ccc(C(=O)/C=C/c3ccncc3)cc2)c1,-9,-7,-8,49*,.,-9
COc1ccc(C)cc1NC(=O)COC(=O)CCC(=O)c1cccs1,-2,10,14,1,.,.
CCSc1nnc(NC(=O)C2CCN(S(=O)(=O)c3ccccc3C(F)(F)F)CC2)s1,-2,10,2,6,50,.
COC(=O)c1c(NC(=O)CN2C(=O)NC3(CCc4ccccc4C3)C2=O)sc2c1CCCCC2 (configuration not stated),0,2,-3,-3,35,.
O=C(NC1=C(Nc2ccc(Cl)cc2)C(=O)c2ccccc2C1=O)c1ccccc1,-2,6,14,5,-53,.
COc1ccc(NC(=O)CN2CCN(c3c(C)cccc3C)CC2)cc1,-4,1,-8,-1,.,.
O=C(c1ccc2nc[nH]c2c1)N1CCN(c2cccc(C(F)(F)F)c2)CC1,-6,-6,-26,1,.,.
O=C1C(Cl)=C(NC(=O)c2ccccc2)C(=O)C(Cl)=C1NC(=O)c1ccccc1,-11,0,-16,86*,.,50*
O=C(NNC(=O)c1ccc(Oc2ccc(C3SCCS3)cc2)o1)c1ccc(Cl)cc1,-2,-2,7,1,40,.
O=C(CCC(=O)c1ccc(F)cc1)NCC1(N2CCCCC2)CCCCC1,-1,8,-2,-3,.,.
CCCCOC(=O)/C=C\C(=O)NC(N)=O,-5,5,-11,88*,-24,121*
CC(=O)/C(=C/c1ccccc1)C(=O)Nc1ccccc1C,-3,3,25,46*,-77,64*
COc1ccc(OC)c(Nc2c3ccccc3nc3ccccc23)c1,-2,31,-67,3,.,.
Cc1noc(C)c1CSc1nc2ccccc2s1,1,3,-28,0,-14,.
